These results are taken from paper PMC12744579 (Nanotechnology, Science and Applications, 2025).

In one data set the test system is rats. Conditions: 14 to 21 g/kg bw/day; cited from earlier work.
A short description of data set [1]: In vivo oral gavage study, blood. Further details: species or system New Zealand White rabbits. As to conditions: male rabbits, 60 g HED. The method in brief: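 Male adult New Zealand White rabbits (3.0 ± 0.3 kg) on high-fibre diet, fasted ~16 h, stratified by body weight, n=6/group. Free or pea-protein-nanoparticle-encapsulated test compound was given by oral gavage at 60 g per 70 kg adult HED, scaled by rabbit body-surface-area factors to an individual per-kg dose. Marginal ear vein blood was sampled pre-dose to 24 h (11 time-points); BHB was measured by assay kit.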

In general, MRT refers to a mean duration of stay, worked out from the concentration-time curve. A word on the Tmax: it is the time from dosing to the highest level. Turning to `C[C@@H](O)CC(=O)OCC(O)CO` (stereo partly drawn) [KM, (R)-3-hydroxybutyrate monoglyceride], in the data set with rats, the “systemic toxicity in vivo” value is “no systemic toxicity”. The “[BHB]max” value in data set [1] worked out at 1.33 mmol/L. In data set [1] (blood BHB), the MRT was 6.60 h and the Tmax came out at 0.75 h.
